The record followed here is ChEMBL document CHEMBL4706625, “Synthesis of Guaianolide Analogues with a Tunable α-Methylene-γ-lactam Electrophile and Correlating Bioactivity with Thiol Reactivity” (J Med Chem, 2020).

Activity calls are given as the source filed them. The rule behind the calls is not given here. Where only a bound is given, the exact number is not on record here.

Series [1] is described as follows: Thiol-reactivity using La antigen containing reactive cysteine C245 at 0.5 mM incubated for 1 hr by MS analysis based ALARM MSPS analysis. The following applies: 500 µM.
Series [2] is described as follows: Thiol-reactivity using 13C-labeled La antigen containing reactive cysteine C245 at 400 uM at 37 degreeC for 90 mins in absence of DTT by 2D 1H-13C HMQC ALARM NMR spectroscopy. It counts as ADME. The following applies: 1.5 h. The procedure, abridged:
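ALARM NMR: compound (400 μM final) was incubated with 13C-methyl-labeled La antigen (50 μM final) at 37 °C for 90 min, without and with 20 mM DTT. Reactivity was scored from 13C-methyl chemical shift changes and attenuation of diagnostic peaks in 1H-13C HMQC spectra without DTT.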

Series [3] can be described thus: Toxicity in African green monkey Vero cells assessed as reduction in cell viability incubated for 48 hrs by Alamar blue assay. In kind it is cell-based, Chlorocebus sabaeus. A general note: The colour change of resazurin is a common sign of viable cells or microbes.
Series [4] concerns HEK293. Description: Inhibition of TNFalpha-induced canonical NF-kappaB signaling (unknown origin) expressed in HEK293 cells assessed as residual NF-kappaB activity at 7.5 uM pre-incubated for 30 mins followed by TNFalpha stimulation for 8 hrs by NF-kappaB-driven SEAP assay. The following applies: Homo sapiens, time 510.0 min.
For series [5], the system named is A549. Kind of series: Inhibition of TNFalpha-induced canonical NF-kappaB signaling (unknown origin) expressed in human A549 cells at 20 uM […] by NF-kappaB-driven luciferase reporter gene assay. It counts as cell-based. The following applies: time 500.0 min.
Series [6] deals with A549. Description: Inhibition of TNFalpha-induced canonical NF-kappaB signaling (unknown origin) expressed in human A549 cells assessed as residual NF-kappaB activity at 10 uM […] by NF-kappaB-driven luciferase reporter gene assay. In kind it is cell-based. The following applies: time 500.0 min. Background: In a reporter assay the amount or activity of a reporter protein is the signal.

Series [7] relates to HEK293. Description: Inhibition of TNFalpha-induced canonical NF-kappaB signaling (unknown origin) expressed in HEK293 cells assessed as residual NF-kappaB activity at 7.5 uM pre-incubated for 30 mins followed by TNFalpha stimulation for 8 hrs by NF-kappaB-driven SEAP assay. It counts as cell-based. The following applies: Homo sapiens, time 510.0 min. The procedure, abridged:
(§1)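 HEK293 cells stably carrying an NF-κB-driven SEAP reporter were grown in DMEM with 10% FBS, penicillin/streptomycin and 0.5 mg/mL G418 at 37 °C, 5% CO2. They were seeded at 5,000 cells/well 24 h ahead. Compounds (1–7.5 μM, 0.5% DMSO final) were added for 30 min, then TNF-α at 22.5 ng/mL final for 8 h. Secreted SEAP in the medium was quantified chemiluminescently, relative to the induced control set as 100%.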

In series [8] the test system is A549. Description: Inhibition of TNFalpha-induced canonical NF-kappaB signaling (unknown origin) expressed in human A549 cells assessed as residual NF-kappaB activity at 20 uM […] followed by TNFalpha stimulation for 8 hrs by NF-kappaB-driven luciferase reporter gene assay. The following applies: time 500.0 min. In kind it is cell-based.
In series [9] the test system is HEK293. Description: Inhibition of TNFalpha-induced canonical NF-kappaB signaling (unknown origin) expressed in HEK293 cells at 7.5 uM pre-incubated for 30 mins followed by TNFalpha stimulation for 8 hrs by NF-kappaB-driven SEAP assay. The following applies: Homo sapiens, time 510.0 min. In kind it is cell-based. The method, boiled down:
as §1

Series [10] has as its system A549. Description: Inhibition of TNFalpha-induced canonical NF-kappaB signaling (unknown origin) expressed in human A549 cells at 10 uM […] by NF-kappaB-driven luciferase reporter gene assay. It counts as cell-based. The following applies: time 500.0 min.

Turning to `CCN(CC)c1ccc2c(C)c(-c3ccc(N4C(=O)C=CC4=O)cc3)c(=O)oc2c1`, the outcome in series [1] and in series [2] was Active.
As a reminder, the IC50 is the concentration needed to halve the response being measured. What is called inhibition is the share of the control response that was lost under treatment. In the case of `C=C1C(=O)N[C@@H]2C3=CC(=O)CC3=C(C)CC[C@@H]12`, the IC50 at 48 h in [3] is > 200 µM. Further, the inhibition result with HEK293 [4] and with A549 [5] was “inactive” each time.
In the case of `C=C1C(=O)O[C@H]2C3=C(c4ccccc4)C(=O)CC3=C(C)CC[C@H]12`, the outcome in series [1] and in series [2] was Active.
As to `C=C1C(=O)N[C@@H]2C3=C(c4ccccc4)C(=O)CC3=C(C)CC[C@@H]12`, the inhibition result with A549 [5] is “inactive”.
`C=C1C(=O)O[C@@H]2[C@H]3O[C@]3(C)CC/C=C(\C)CC[C@@H]12`: the Activity in the series on A549 [6] is 53%; in the series with HEK293 [7], 20%.
For `C=C1C(=O)N(c2ccc(C(F)(F)F)cc2)[C@@H]2C3=C(c4ccccc4)C(=O)CC3=C(C)CC[C@@H]12` (relative stereo), the Activity result in series [1] is “Not Active”; in [2], “Not Active”; with A549 [6], 62%; with A549 [8], 21%; in the series on HEK293 [7], 44%.
In the case of `C=C1C(=O)N(C(C)=O)[C@@H]2C3=CC(=O)CC3=C(C)CC[C@@H]12` (relative stereo), the Activity with A549 [6] was 59%; in the series with A549 [8] it was 28%; in the series on HEK293 [7] it was 19%.
Take `C=C1C(=O)N(C)[C@@H]2C3=C(c4ccccc4)C(=O)CC3=C(C)CC[C@@H]12` (relative stereo): the inhibition result with A549 [5] was “inactive”.
As for `C=C1C(=O)N(S(=O)(=O)c2ccc(C)cc2)[C@@H]2C3=C(c4ccccc4)C(=O)CC3=C(C)CC[C@@H]12` (relative stereo), the inhibition with HEK293 [9] and in the series on A549 [10] was 100% in each case.
On to `C=C1C(=O)N(c2ccc(OC)cc2)[C@@H]2C3=C(c4ccccc4)C(=O)CC3=C(C)CC[C@@H]12` (relative stereo), for which the inhibition result in the series on HEK293 [4] and with A549 [5] was “inactive” in each case.
Regarding `C=C1C(=O)N(c2ccccc2)[C@@H]2C3=C(c4ccccc4)C(=O)CC3=C(C)CC[C@@H]12` (relative stereo), the inhibition entry with HEK293 [4] and in the series on A549 [5] was “inactive” throughout.
Turning to `OC(Cn1cncn1)(Cn1cncn1)c1ccc(F)cc1F` [FLUCONAZOLE], the Activity result in series [1] and in [2] was “Not Active” each time.
